According to ChEMBL document CHEMBL1141146, “Androsterone 3alpha-ether-3beta-substituted and androsterone 3beta-substituted derivatives as inhibitors of type 3 17beta-hydroxysteroid dehydrogenase: chemical synthesis and structure-activity relationship” (J Med Chem, 2005):

Key:
[1] = target: T1, 17-beta-hydroxysteroid dehydrogenase type 3 (Homo sapiens) (UniProt P37058); assay: Inhibition of type-3 17 beta-hydroxysteroid dehydrogenase expressed in HEK293 cells at 0.3 uM 37 degree C pH 7.4; format: cell-based
T1 sequence (whole entry): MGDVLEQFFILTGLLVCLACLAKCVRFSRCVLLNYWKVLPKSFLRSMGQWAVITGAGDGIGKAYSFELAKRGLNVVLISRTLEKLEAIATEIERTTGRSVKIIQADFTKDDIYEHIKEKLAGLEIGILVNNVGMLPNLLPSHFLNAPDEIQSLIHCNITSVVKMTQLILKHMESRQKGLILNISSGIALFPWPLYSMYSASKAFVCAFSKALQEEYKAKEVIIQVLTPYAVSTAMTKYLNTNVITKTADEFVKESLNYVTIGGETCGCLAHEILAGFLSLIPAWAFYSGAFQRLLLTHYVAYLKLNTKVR
Procedure, shortened: (§1)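 Human type 3 17β-HSD was transfected into HEK-293 cells by calcium phosphate. The cells were sonicated in 50 mM Na phosphate pH 7.4 with 20% glycerol and 1 mM EDTA. The 100000g microsomal pellet served as enzyme. The reaction ran at 37 °C in the same buffer with 2 mM NADPH and 0.1 μM [14C]-Δ4-dione, reading conversion to testosterone. Percent inhibition was taken at 0.3 or 3 μM inhibitor.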

[2] = target: T1, 17-beta-hydroxysteroid dehydrogenase type 3 (Homo sapiens); assay: Inhibition of type-3 17 beta-hydroxysteroid dehydrogenase expressed in HEK293 cells at 3 uM 37 degree C pH 7.4; format: cell-based; procedure, shortened: as §1
[3] = target: T2, 17-beta-hydroxysteroid dehydrogenase type 3 (Homo sapiens, UniProt P37058); assay: Inhibition of type-3 17 beta-hydroxysteroid dehydrogenase expressed in HEK293 cells at 37 degree C pH7.4; format: cell-based
T2 sequence (P37058 whole entry): T1 sequence (whole entry)
Procedure, shortened: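 HEK-293 cells were transfected with human type 3 17β-HSD, and their 100000g microsomes served as enzyme. Incubation was at 37 °C in 50 mM Na phosphate pH 7.4 with 20% glycerol, 1 mM EDTA, 2 mM NADPH and 0.1 μM [14C]-Δ4-dione. Several inhibitor concentrations were tested. Percent transformation to testosterone was plotted against inhibitor concentration, and IC50 was computed from the curve.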

[4] = target: T1, 17-beta-hydroxysteroid dehydrogenase type 3 (Homo sapiens); conditions: HEK293, 0.3 uM
[5] = target: T1, 17-beta-hydroxysteroid dehydrogenase type 3 (Homo sapiens); assay: Inhibition of type-3 17 beta-hydroxysteroid dehydrogenase expressed in HEK293 cells at 3 uM 37 degree C in pH 7.4; format: cell-based; procedure, shortened: as §1

SMILES | inhibition [1] [%] | inhibition [2] [%] | IC50 [3] [nM] | inhibition [4] [%] | inhibition [5] [%]
CO[C@@H]1CC[C@@]2(C)C(CC[C@@H]3[C@@H]2CC[C@]2(C)C(=O)CC[C@@H]32)C1 (stereo not given in full) | 83 | 94 | – | – | –
C[C@]12CC[C@@H](OCCC(=O)O)CC1CC[C@@H]1[C@@H]2CC[C@]2(C)C(=O)CC[C@@H]12 (stereo not given in full) | 7 | 48 | – | – | –
CC(C)(C)[C@@]1(O)CC[C@@]2(C)C(CC[C@@H]3[C@@H]2CC[C@]2(C)C(=O)CC[C@@H]32)C1 (stereo not given in full) | – | 93 | 142 | 89 | –
CCCO[C@@H]1CC[C@@]2(C)C(CC[C@@H]3[C@@H]2CC[C@]2(C)C(=O)CC[C@@H]32)C1 (stereo not given in full) | 49 | 93 | – | – | –
CO[C@]1(CCc2ccccc2)CC[C@@]2(C)C(CC[C@@H]3[C@@H]2CC[C@]2(C)C(=O)CC[C@@H]32)C1 (stereo not given in full) | 61 | 95 | 73 | – | –
C=CC[C@]1(O)CC[C@@]2(C)C(CC[C@@H]3[C@@H]2CC[C@]2(C)C(=O)CC[C@@H]32)C1 (stereo not given in full) | 14 | 36 | – | – | –
C[C@]12CC[C@@H](OCCCBr)CC1CC[C@@H]1[C@@H]2CC[C@]2(C)C(=O)CC[C@@H]12 (stereo not given in full) | 56 | 93 | – | – | –
CCCCCCO[C@]1(Cc2ccccc2)CC[C@@]2(C)C(CC[C@@H]3[C@@H]2CC[C@]2(C)C(=O)CC[C@@H]32)C1 (stereo not given in full) | 24 | 28 | – | – | –
C[C@]12CCC3(CCCO3)CC1CC[C@@H]1[C@@H]2CC[C@]2(C)C(=O)CC[C@@H]12 (stereo not given in full) | 3 | 94 | – | – | –
C[C@]12CC[C@@](O)(c3ccccc3)CC1CC[C@@H]1[C@@H]2CC[C@]2(C)C(=O)CC[C@@H]12 (stereo not given in full) | 7 | 39 | – | – | –
CCCCCCO[C@@H]1CC[C@@]2(C)C(CC[C@@H]3[C@@H]2CC[C@]2(C)C(=O)CC[C@@H]32)C1 (stereo not given in full) | 45 | 92 | – | – | –
C[C@]12CC[C@]3(CCC(=O)O3)CC1CC[C@@H]1[C@@H]2CC[C@]2(C)C(=O)CC[C@@H]12 (stereo not given in full) | 50 | 93 | – | – | –
CCCO[C@]1(Cc2ccccc2)CC[C@@]2(C)C(CC[C@@H]3[C@@H]2CC[C@]2(C)C(=O)CC[C@@H]32)C1 (stereo not given in full) | 60 | 87 | – | – | –
C[C@]12CC[C@](O)(CCCc3ccccc3)CC1CC[C@@H]1[C@@H]2CC[C@]2(C)C(=O)CC[C@@H]12 (stereo not given in full) | 93 | – | – | – | 97
CCCC[C@@]1(O)CC[C@@]2(C)C(CC[C@@H]3[C@@H]2CC[C@]2(C)C(=O)CC[C@@H]32)C1 (stereo not given in full) | 88 | 92 | 116 | – | –
CO[C@]1(Cc2ccccc2)CC[C@@]2(C)C(CC[C@@H]3[C@@H]2CC[C@]2(C)C(=O)CC[C@@H]32)C1 (stereo not given in full) | 91 | 93 | 154 | – | –

SMILES | inhibition [1] [%] | inhibition [2] [%] | IC50 [3] [nM] | inhibition [4] [%] | inhibition [5] [%]
CC(O)CO[C@@H]1CC[C@@]2(C)C(CC[C@@H]3[C@@H]2CC[C@]2(C)C(=O)CC[C@@H]32)C1 (stereo not given in full) | 40 | 89 | – | – | –
CO[C@]1(CCC2CCCCC2)CC[C@@]2(C)C(CC[C@@H]3[C@@H]2CC[C@]2(C)C(=O)CC[C@@H]32)C1 (stereo not given in full) | 80 | 88 | 354 | – | –
C=C[C@@]1(O)CC[C@@]2(C)C(CC[C@@H]3[C@@H]2CC[C@]2(C)C(=O)CC[C@@H]32)C1 (stereo not given in full) | 77 | 94 | – | – | –
C[C@]12CC[C@@](O)(CCCO)CC1CC[C@@H]1[C@@H]2CC[C@]2(C)C(=O)CC[C@@H]12 (stereo not given in full) | 2 | 17 | – | – | –
C=CC[C@@]1(O)CC[C@@]2(C)C(CC[C@@H]3[C@@H]2CC[C@]2(C)C(=O)CC[C@@H]32)C1 (stereo not given in full) | 31 | 76 | – | – | –
C=CCO[C@@H]1CC[C@@]2(C)C(CC[C@@H]3[C@@H]2CC[C@]2(C)C(=O)CC[C@@H]32)C1 (stereo not given in full) | 73 | 95 | – | – | –
CCO[C@@H]1CC[C@@]2(C)C(CC[C@@H]3[C@@H]2CC[C@]2(C)C(=O)CC[C@@H]32)C1 (stereo not given in full) | 69 | 95 | – | – | –
CCCCCCCCCCCC[C@@]1(O)CC[C@@]2(C)C(CC[C@@H]3[C@@H]2CC[C@]2(C)C(=O)CC[C@@H]32)C1 (stereo not given in full) | 50 | 77 | – | – | –
C[C@]12CC[C@@](O)(Cc3ccccc3)CC1CC[C@@H]1[C@@H]2CC[C@]2(C)C(=O)CC[C@@H]12 (stereo not given in full) | 10 | 39 | – | – | –
C[C@]12CC[C@](O)(CCCO)CC1CC[C@@H]1[C@@H]2CC[C@]2(C)C(=O)CC[C@@H]12 (stereo not given in full) | 17 | 74 | – | – | –
C[C@]12CC[C@H](O)CC1CC[C@@H]1[C@@H]2CC[C@]2(C)C(=O)CC[C@@H]12 (stereo not given in full) | 1 | 18 | – | – | –
C[C@]12CC[C@@]3(CCC(=O)O3)CC1CC[C@@H]1[C@@H]2CC[C@]2(C)C(=O)CC[C@@H]12 (stereo not given in full) | 9 | 53 | – | – | –
CCC[C@]1(O)CC[C@@]2(C)C(CC[C@@H]3[C@@H]2CC[C@]2(C)C(=O)CC[C@@H]32)C1 (stereo not given in full) | 9 | 33 | – | – | –
C[C@]1(O)CC[C@@]2(C)C(CC[C@@H]3[C@@H]2CC[C@]2(C)C(=O)CC[C@@H]32)C1 (stereo not given in full) | 9 | 16 | – | – | –
CCO[C@]1(Cc2ccccc2)CC[C@@]2(C)C(CC[C@@H]3[C@@H]2CC[C@]2(C)C(=O)CC[C@@H]32)C1 (stereo not given in full) | 80 | 92 | 352 | – | –
C[C@]12CC[C@@H](OCCCO)CC1CC[C@@H]1[C@@H]2CC[C@]2(C)C(=O)CC[C@@H]12 (stereo not given in full) | 38 | 86 | – | – | –
